# Assay results gathered from unrelated publications.
# Compare with care: the assays were run in different laboratories.
# Target: Serine/threonine-protein kinase RIO2 (RIOK2, Homo sapiens, UniProt Q9BVS4)
SMILES,test,setting,remaining binding [%]
c1cncc(-c2cccc(Nc3nccc(NC4CCCCC4)n3)c2)c1,"binding, competition with immobilised ligand",10 µM,37
CCN1CCN(Cc2ccc(C(=O)Nc3ccc(C)c(Oc4ccc5c(c4)CC(=O)N5)c3)cc2C(F)(F)F)CC1,"binding, competition with immobilised ligand",1 µM,100
C=CC(=O)N1CCC(C(=O)NCC(=O)N2CCN(c3nc(-c4cnc(N)nc4C(F)F)nc(N4CCOCC4)n3)CC2)CC1,"binding, competition with immobilised ligand",1 µM,83
Cc1nc(N2CC[C@@H](O)C2)ncc1-c1cc(C(F)(F)F)cc2[nH]ncc12,"binding, competition with immobilised ligand",1 µM,100
O=C(NCC1CCOCC1)c1n[nH]cc1NC(=O)c1c(F)cccc1F,"binding, competition with immobilised ligand",1 µM,35
CN(C)c1ncc(F)c(-c2cnn3ncccc23)n1,binding,1 µM,78
NS(=O)(=O)c1cc(NC(=O)Cc2ccccc2)ccc1Oc1cccc(Cl)c1,"cell-free assay, competition with immobilised ligand",1 µM,100
COc1ncc2cc3ccccc3nc2c1C#N,"cell-free assay, competition with immobilised ligand",5 µM,91
CCOC(=O)c1cc2cc(-c3cc(C(=O)NCc4ccc(C(=O)O)cc4)nn3C)ccc2[nH]1,"cell-free assay, competition with immobilised ligand",0.1 µM,100
CN(CCCC(F)(F)F)c1nccc(-c2cnn3ncccc23)n1,binding,1 µM,100
O=C(Nc1ccc(Oc2ccc(F)cc2)cc1)N1CCc2ncccc2[C@H]1c1ccc(F)cc1,"cell-free assay, competition with immobilised ligand",1 µM,94
O=C(c1ccc(Nc2nccc(-c3cc4ccccc4s3)n2)cc1)N1CCC(N2CCCC2)CC1,"binding, competition with immobilised ligand",1 µM,46
CNC(=O)[C@@H]1CC[C@@H](n2c(-c3ccc4cnccc4c3)nc3ccc(C(=O)NCc4cccc(C(N)=O)c4)cc32)C1,"binding, competition with immobilised ligand",1 µM,97
Cc1cnn2ncc(-c3ccnc(N(C)C)n3)c2c1,binding,1 µM,92
O=C(NCCCN1CCOCC1)c1ccc(Nc2ncc(Cl)c(-c3ccc(Cl)s3)n2)cc1,"binding, competition with immobilised ligand",1 µM,59
C[C@@H]1CN(c2ccc3ncc(-c4ccc5[nH]nc(C6CC6)c5c4)n3n2)C[C@H](C)O1,"binding, competition with immobilised ligand",0.5 µM,23
C[C@@H]1CCN(c2nccc(-c3cnn4ncccc34)n2)C1,binding,1 µM,75
CS(=O)(=O)N1CCCC(NC(=O)[C@H](CCC2CCCCC2)NC(=O)c2ccc(CNc3ncnc4c3nnn4-c3ccccc3)cc2)C1 (stereo partly drawn),"cell-free assay, competition with immobilised ligand",0.1 µM,99
Cc1cnc(Nc2ccc(C(=O)N3CCC(N4CCCC4)CC3)cc2)nc1-c1cc2ccccc2s1,"binding, competition with immobilised ligand",1 µM,40
c1cnn2ncc(-c3ccnc(N4CCC45COC5)n3)c2c1,binding,1 µM,61
CCc1ccccc1C(=O)Nc1n[nH]c2c(C)c(F)c(C3C(C#N)=C(C)N(C)C(C)=C3C#N)cc12,"cell-free assay, competition with immobilised ligand",1 µM,93
CC(C)(C)c1ccc(-c2nc(CBr)nn2-c2cccc(O)c2)cc1,"cell-free assay, competition with immobilised ligand",10 µM,84
c1ccc(N2CCN(Cc3nc4ccccc4[nH]3)CC2)nc1,"binding, competition with immobilised ligand",1 µM,100
F[C@@H]1CCN(c2nccc(-c3cnn4ncccc34)n2)C1,binding,1 µM,64
